Results as given in ChEMBL document CHEMBL1142063, “Synthesis of omeprazole analogues and evaluation of these as potential inhibitors of the multidrug efflux pump NorA of Staphylococcus aureus” (2007).
Activity calls are given as the source filed them. No cut-off for these calls is given here.

Columns and labels:
[1] = system: Staphylococcus aureus; test: Increase in 5 ug levofloxacin antibacterial activity against Staphylococcus aureus SA1199B mutant overexpressing NorA at 32 ug/ml by disk diffusion method; assay type: functional
Method in brief: (§1)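 Agar diffusion on Mueller-Hinton agar (adjusted to 20 μg/ml Ca²⁺ and 10 μg/ml Mg²⁺), used plain or with the efflux inhibitor incorporated at the stated concentration. Disks were 5 μg for the fluoroquinolones and 30 μg for chloramphenicol. Plates were incubated overnight at 37°C, and inhibition zone diameters were measured. Values are means of at least three independent experiments.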

[2] = system: Staphylococcus aureus; test: Increase in 5 ug levofloxacin antibacterial activity against Staphylococcus aureus SA1199B mutant overexpressing NorA at 16 ug/ml by disk diffusion method; assay type: functional; method in brief: as §1
[3] = system: Staphylococcus aureus; test: Increase in 5 ug sparfloxacin antibacterial activity against Staphylococcus aureus SA1199B mutant overexpressing NorA at 128 ug/ml by disk diffusion method; assay type: functional; method in brief: as §1
[4] = system: Staphylococcus aureus; test: Increase in 5 ug moxifloxacin antibacterial activity against Staphylococcus aureus SA1199B mutant overexpressing NorA at 128 ug/ml by disk diffusion method; assay type: functional; method in brief: as §1
[5] = system: Staphylococcus aureus; test: Increase in 5 ug ofloxacin antibacterial activity against Staphylococcus aureus SA1199B mutant overexpressing NorA at 32 ug/ml by disk diffusion method; assay type: functional; method in brief: as §1
[6] = system: Staphylococcus aureus; test: Increase in 5 ug levofloxacin antibacterial activity against Staphylococcus aureus SA1199B mutant overexpressing NorA at 64 ug/ml by disk diffusion method; assay type: functional; method in brief: as §1
[7] = system: Staphylococcus aureus; test: Increase in 5 ug sparfloxacin antibacterial activity against Staphylococcus aureus SA1199B mutant overexpressing NorA at 64 ug/ml by disk diffusion method; assay type: functional; method in brief: as §1
[8] = system: Staphylococcus aureus; test: Increase in 5 ug sparfloxacin antibacterial activity against Staphylococcus aureus SA1199B mutant overexpressing NorA at 32 ug/ml by disk diffusion method; assay type: functional; method in brief: as §1
[9] = system: Staphylococcus aureus; test: Increase in 5 ug sparfloxacin antibacterial activity against Staphylococcus aureus SA1199B mutant overexpressing NorA at 16 ug/ml by disk diffusion method; assay type: functional; method in brief: as §1
[10] = system: Staphylococcus aureus; test: Increase in 5 ug moxifloxacin antibacterial activity against Staphylococcus aureus SA1199B mutant overexpressing NorA at 64 ug/ml by disk diffusion method; assay type: functional; method in brief: as §1
[11] = system: Staphylococcus aureus; test: Increase in 5 ug moxifloxacin antibacterial activity against Staphylococcus aureus SA1199B mutant overexpressing NorA at 32 ug/ml by disk diffusion method; assay type: functional; method in brief: as §1
[12] = system: Staphylococcus aureus; test: Increase in 5 ug moxifloxacin antibacterial activity against Staphylococcus aureus SA1199B mutant overexpressing NorA at 16 ug/ml by disk diffusion method; assay type: functional; method in brief: as §1
[13] = system: Staphylococcus aureus; test: Increase in 30 ug chloramphenicol antibacterial activity against Staphylococcus aureus SA1199B mutant overexpressing NorA at 128 ug/ml by disk diffusion method; assay type: functional; method in brief: as §1
[14] = system: Staphylococcus aureus; test: Increase in 30 ug chloramphenicol antibacterial activity against Staphylococcus aureus SA1199B mutant overexpressing NorA at 64 ug/ml by disk diffusion method; assay type: functional; method in brief: as §1
[15] = system: Staphylococcus aureus; test: Increase in 30 ug chloramphenicol antibacterial activity against Staphylococcus aureus SA1199B mutant overexpressing NorA at 32 ug/ml by disk diffusion method; assay type: functional; method in brief: as §1
[16] = system: Staphylococcus aureus; test: Increase in 30 ug chloramphenicol antibacterial activity against Staphylococcus aureus SA1199B mutant overexpressing NorA at 16 ug/ml by disk diffusion method; assay type: functional; method in brief: as §1
[17] = system: Staphylococcus aureus; test: Antibacterial activity against Staphylococcus aureus; assay type: functional
Method in brief: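 Tube broth dilution MIC against SA-1199 and NorA-overproducing SA-1199B in Mueller-Hinton broth with 20 μg/ml Ca²⁺ and 10 μg/ml Mg²⁺. Inoculum was a 4–5 h 37°C culture diluted 1/10 (≈10⁶ CFU/ml). Compound range was 512 to 1 μg/ml, dissolved in DMSO (final ≤4%).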

[18] = system: Staphylococcus aureus; test: Increase in 2 ug/ml Norfloxacin antibacterial activity against wild type Staphylococcus aureus SA1199 at 128 ug/ml by checker board method; assay type: functional
[19] = system: Staphylococcus aureus; test: Increase in 64 ug/ml Norfloxacin antibacterial activity against Staphylococcus aureus SA1199B mutant overexpressing NorA at 128 ug/ml by checker board method; assay type: functional
[20] = system: Staphylococcus aureus; test: Increase in 16 ug/ml Norfloxacin accumulation in wild type Staphylococcus aureus SA1199 at 128 ug/ml after 20 mins; assay type: functional
Method in brief: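 Mid-exponential SA-1199 cells were washed and resuspended in 50 mM sodium phosphate, pH 7.0. They were exposed at time zero to norfloxacin at one-quarter MIC, alone or with EPI at 128 μg/ml. At 5–20 min, cells were spun through silicone-paraffin oil into orthophosphoric acid. Lysate norfloxacin was measured by C18 HPLC with fluorescence detection (ex 240, em 280 nm) and normalized to BCA protein (ng/mg). Triplicate experiments, mean reported.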

[21] = system: Staphylococcus aureus; test: Increase in 16 ug/ml Norfloxacin accumulation in Staphylococcus aureus SA1199B mutant overexpressing NorA measured per mg of cell protein at 128 ug/ml after 5 mins; assay type: functional, organism-based
Method in brief: (§2)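 SA-1199B was grown to mid-exponential phase in MH broth (4–5 h, 37°C, shaken), then washed and resuspended in 50 mM sodium phosphate, pH 7.0. Cells got norfloxacin at one-quarter MIC, alone or with inhibitor at 128 μg/ml. At 5–20 min, cells were spun through silicone-paraffin oil into orthophosphoric acid. Norfloxacin was measured by HPLC fluorescence (ex 240/[…]) as ng/mg BCA protein. Means of triplicate experiments.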

[22] = system: Staphylococcus aureus; test: Increase in 5 ug Norfloxacin antibacterial activity against Staphylococcus aureus SA1199B mutant overexpressing NorA at 128 ug/ml by disk diffusion method; assay type: functional; method in brief: as §1
[23] = system: Staphylococcus aureus; test: Increase in 5 ug Norfloxacin antibacterial activity against Staphylococcus aureus SA1199B mutant overexpressing NorA at 64 ug/ml by disk diffusion method; assay type: functional; method in brief: as §1
[24] = system: Staphylococcus aureus; test: Increase in 5 ug Norfloxacin antibacterial activity against Staphylococcus aureus SA1199B mutant overexpressing NorA at 32 ug/ml by disk diffusion method; assay type: functional; method in brief: as §1
[25] = system: Staphylococcus aureus; test: Increase in 5 ug Norfloxacin antibacterial activity against Staphylococcus aureus SA1199B mutant overexpressing NorA at 16 ug/ml by disk diffusion method; assay type: functional; method in brief: as §1
[26] = system: Staphylococcus aureus; test: Increase in 5 ug ciprofloxacin antibacterial activity against Staphylococcus aureus SA1199B mutant overexpressing NorA at 128 ug/ml by disk diffusion method; assay type: functional; method in brief: as §1
[27] = system: Staphylococcus aureus; test: Increase in 5 ug ciprofloxacin antibacterial activity against Staphylococcus aureus SA1199B mutant overexpressing NorA at 64 ug/ml by disk diffusion method; assay type: functional; method in brief: as §1
[28] = system: Staphylococcus aureus; test: Increase in 5 ug ciprofloxacin antibacterial activity against Staphylococcus aureus SA1199B mutant overexpressing NorA at 32 ug/ml by disk diffusion method; assay type: functional; method in brief: as §1
[29] = system: Staphylococcus aureus; test: Increase in 5 ug ciprofloxacin antibacterial activity against Staphylococcus aureus SA1199B mutant overexpressing NorA at 16 ug/ml by disk diffusion method; assay type: functional; method in brief: as §1
[30] = system: Staphylococcus aureus; test: Increase in 5 ug ofloxacin antibacterial activity against Staphylococcus aureus SA1199B mutant overexpressing NorA at 128 ug/ml by disk diffusion method; assay type: functional; method in brief: as §1
[31] = system: Staphylococcus aureus; test: Increase in 5 ug ofloxacin antibacterial activity against Staphylococcus aureus SA1199B mutant overexpressing NorA at 64 ug/ml by disk diffusion method; assay type: functional; method in brief: as §1
[32] = system: Staphylococcus aureus; test: Increase in 5 ug ofloxacin antibacterial activity against Staphylococcus aureus SA1199B mutant overexpressing NorA at 16 ug/ml by disk diffusion method; assay type: functional; method in brief: as §1
[33] = system: Staphylococcus aureus; test: Increase in 5 ug levofloxacin antibacterial activity against Staphylococcus aureus SA1199B mutant overexpressing NorA at 128 ug/ml by disk diffusion method; assay type: functional; method in brief: as §1
[34] = system: Staphylococcus aureus; test: Increase in 16 ug/ml Norfloxacin accumulation in Staphylococcus aureus SA1199B mutant overexpressing NorA measured per milligram of cell protein at 128 ug/ml after 20 mins; assay type: functional, organism-based; method in brief: as §2
[35] = system: Staphylococcus aureus; test: Increase in 16 ug/ml Norfloxacin accumulation in Staphylococcus aureus SA1199B mutant overexpressing NorA at 128 ug/ml after 20 mins; assay type: functional; method in brief: as §2
[36] = system: Staphylococcus aureus; test: Antibacterial activity against Staphylococcus aureus SA1199 at 5 ug by disk diffusion method; conditions: read-out: IZ
[37] = system: Staphylococcus aureus; test: Antibacterial activity against Staphylococcus aureus SA1199B overexpressing NorA at 30 ug by disk diffusion method; assay type: functional; conditions: read-out: IZ; method in brief: as §1
[38] = system: Staphylococcus aureus; test: Increase in 16 ug/ml Norfloxacin antibacterial activity against Staphylococcus aureus SA1199B mutant overexpressing NorA at 128 ug/ml after 24 hrs by time-kill curve method; assay type: functional, organism-based
Method in brief: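 Log-phase SA-1199B inoculum at 10⁶ CFU/ml in MH broth with norfloxacin 16 μg/ml plus inhibitor 128 μg/ml, 37°C. Viable counts were taken by dilution plating in triplicate on MH agar at 0, 2, 4, 8 and 24 h. Results are expressed as log percentage survival, means of three experiments. Sensitivity limit was 1 log₁₀ CFU/ml.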

Row | Structure (SMILES) | inhibition zone (IZ) [1] [mm] | inhibition zone (IZ) [2] [mm] | inhibition zone (IZ) [3] [mm] | inhibition zone (IZ) [4] [mm] | inhibition zone (IZ) [5] [mm] | inhibition zone (IZ) [6] [mm] | inhibition zone (IZ) [7] [mm] | inhibition zone (IZ) [8] [mm] | inhibition zone (IZ) [13] [mm] | MIC [17] [µg/mL] | MIC [18] [µg/mL] | MIC [19] [µg/mL] | Activity [20] [%] | Drug uptake [21] [ng/mg] | inhibition zone (IZ) [22] [mm] | inhibition zone (IZ) [26] [mm] | inhibition zone (IZ) [30] [mm] | inhibition zone (IZ) [33] [mm] | Drug uptake [34] [ng/mg] | Activity [35] [%] | also measured
1 | COc1ccc2[nH]c([S+]([O-])Cc3ncc(C)c(OC)c3C)nc2c1 (stereo not drawn) [OMEPRAZOLE] | 21 | 21 | 28 | 30 | 18 | 23 | 27 | 27 | 25 | > 512 | 1 | 8 | 10 | 270 | 14 | 22 | 23 | 25 | 400 | 40 | inhibition zone (IZ) [9]: 26 mm; inhibition zone (IZ) [10]: 29 mm; inhibition zone (IZ) [11]: 27 mm; inhibition zone (IZ) [12]: 27 mm; inhibition zone (IZ) [14]: 24 mm; inhibition zone (IZ) [15]: 24 mm; inhibition zone (IZ) [16]: 24 mm; inhibition zone (IZ) [23]: 12 mm; inhibition zone (IZ) [24]: 6 mm; inhibition zone (IZ) [25]: 6 mm; inhibition zone (IZ) [27]: 19 mm; inhibition zone (IZ) [28]: 15 mm; inhibition zone (IZ) [29]: 13 mm; inhibition zone (IZ) [31]: 20 mm; inhibition zone (IZ) [32]: 18 mm
2 | C[C@@H]1CN(c2c(F)c(N)c3c(=O)c(C(=O)O)cn(C4CC4)c3c2F)C[C@H](C)N1 [SPARFLOXACIN] |  |  |  |  |  |  |  |  |  |  |  |  |  |  |  |  |  |  |  |  | zone of inhibition at 5 µg/disc [36]: 30 mm
3 | C[C@H]1COc2c(N3CCN(C)CC3)c(F)cc3c(=O)c(C(=O)O)cn1c23 [LEVOFLOXACIN] |  |  |  |  |  |  |  |  |  |  |  |  |  |  |  |  |  |  |  |  | zone of inhibition at 5 µg/disc [36]: 30 mm
4 | O=C(N[C@H](CO)[C@H](O)c1ccc([N+](=O)[O-])cc1)C(Cl)Cl [CHLORAMPHENICOL] |  |  |  |  |  |  |  |  |  |  |  |  |  |  |  |  |  |  |  |  | zone of inhibition at 30 µg/disc [37]: 24 mm
5 | COc1ccc2[nH]c([S+]([O-])Cc3nc4cc(Cl)ccc4n4cccc34)nc2c1 (stereo not drawn) |  |  | 28 | 28 |  |  |  |  | 27 | > 512 | 1 | 4 | 10 | 270 | 18 | 25 | 26 | 27 | 400 | 40 | Activity [38]: Active
6 | COC(=O)[C@H]1[C@H]2C[C@@H]3c4[nH]c5cc(OC)ccc5c4CCN3C[C@H]2C[C@@H](OC(=O)c2cc(OC)c(OC)c(OC)c2)[C@@H]1OC [RESERPINE] | 24 | 22 | 28 | 28 | 19 | 24 | 27 | 27 | 25 | > 512 | 1 | 8 | 10 | 270 | 13 | 22 | 21 | 24 | 400 | 40 | inhibition zone (IZ) [9]: 27 mm; inhibition zone (IZ) [10]: 28 mm; inhibition zone (IZ) [11]: 28 mm; inhibition zone (IZ) [12]: 28 mm; inhibition zone (IZ) [14]: 25 mm; inhibition zone (IZ) [15]: 24 mm; inhibition zone (IZ) [16]: 24 mm; inhibition zone (IZ) [23]: 12 mm; inhibition zone (IZ) [24]: 12 mm; inhibition zone (IZ) [25]: 9 mm; inhibition zone (IZ) [27]: 20 mm; inhibition zone (IZ) [28]: 18 mm; inhibition zone (IZ) [29]: 16 mm; inhibition zone (IZ) [31]: 20 mm; inhibition zone (IZ) [32]: 19 mm
